Laboratory results published in ChEMBL document CHEMBL1128421, “(Piperidinylalkoxy)chromones: novel antihistamines with additional antagonistic activity against leukotriene D4” (J Med Chem, 1995).
Calls of active or inactive are those of the source. No cut-off for these calls is given here.

Target: T1, Cysteinyl leukotriene receptor 1 (Cavia porcellus, UniProt Q2NNR5)
T1 sequence (Q2NNR5 whole entry): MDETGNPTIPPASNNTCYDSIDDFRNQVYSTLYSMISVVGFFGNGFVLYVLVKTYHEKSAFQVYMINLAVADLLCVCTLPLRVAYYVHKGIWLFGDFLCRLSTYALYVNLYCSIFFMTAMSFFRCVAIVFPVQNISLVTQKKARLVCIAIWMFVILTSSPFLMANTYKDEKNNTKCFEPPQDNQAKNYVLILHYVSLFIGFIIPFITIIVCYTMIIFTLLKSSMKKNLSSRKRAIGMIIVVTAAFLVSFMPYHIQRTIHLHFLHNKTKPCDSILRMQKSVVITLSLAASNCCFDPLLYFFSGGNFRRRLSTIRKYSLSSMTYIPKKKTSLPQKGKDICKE
Experiment: Dissociation constant was determined against Cysteinyl leukotriene D4 receptor of guinea pig lung membranes using radioligand binding assays.
Format: tissue-based
Details: not given

| Compound | Kd |
| --- | --- |
| O=C(O)c1cc(=O)c2cc(OCCCN3CCC(=C(c4ccccc4)c4ccccc4)CC3)ccc2o1 | 4270 nM |
| O=c1cc(C2N=NN=N2)oc2cc(OCCCN3CCC(=C(c4ccccc4)c4ccccc4)CC3)ccc12 | 2340 nM |

Species on record: Cavia porcellus
Experiment: Compound was evaluated for antihistaminic activity against isolated guinea pig ileum.
Format: functional
Details: not given
Procedure, shortened: (§1)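 Isolated guinea pig ileum segment (about 2 cm) in an organ bath of Krebs buffer at 37 °C, bubbled with 95% O2–5% CO2. Three cumulative histamine dose-response curves were run first, starting at 10 nM. After washing, the strip was exposed to compound for 30 min and the curve repeated. KB was derived by Cheng–Prusoff. Means ± SD of ≥3 independent experiments.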

| Compound | Kb |
| --- | --- |
| Cc1ccc(C(OC2CCN(CCCOc3ccc4c(=O)cc(C(=O)O)oc4c3)CC2)c2ccccc2)cc1 (stereo in doubt; 1j) | 2.24 nM |
| Cc1ccc(C(OC2CCN(CCCOc3ccc4c(=O)cc(C(=O)O)oc4c3)CC2)c2ccccc2)cc1 (stereo in doubt; 1i) | 12.3 nM |

Same assay, conditions: Cavia porcellus, Ileum

| Compound | Kb |
| --- | --- |
| O=C(O)c1cc(=O)c2cc(OCCCN3CCC(=C(c4ccccc4)c4ccccc4)CC3)ccc2o1 | 5.75 nM |
| O=C(O)c1cc(=O)c2ccc(OCCCCCCN3CCC(OC(c4ccccc4)c4ccccc4)CC3)cc2o1 | 5.13 nM |
| O=C(O)c1cc(=O)c2ccc(OCCCCCN3CCC(OC(c4ccccc4)c4ccccc4)CC3)cc2o1 | 17 nM |
| O=C(O)c1cc(=O)c2ccc(OCCCN3CCC(OC(c4ccccc4)c4ccccc4)CC3)cc2o1 | 9.12 nM |
| O=c1cc(C2N=NN=N2)oc2cc(OCCCN3CCC(C(O)(c4ccccc4)c4ccccc4)CC3)ccc12 | 1.7 nM |
| O=C(O)c1cc(=O)c2cc(OCCCN3CCC(C(O)(c4ccccc4)c4ccccc4)CC3)ccc2o1 | 3.8 nM |
| O=c1cc(C2N=NN=N2)oc2cc(OCCCN3CCC(=C(c4ccccc4)c4ccccc4)CC3)ccc12 | 3.63 nM |
| O=C(O)c1cc(=O)c2ccc(OCCCN3CCC(C(O)(c4ccccc4)c4ccccc4)CC3)cc2o1 | 5.25 nM |
| O=C(O)c1cc(=O)c2ccc(OCCCN3CCC(=C(c4ccccc4)c4ccccc4)CC3)cc2o1 | 16.2 nM |
| O=C(O)c1cc(=O)c2ccc(OCCCCN3CCC(OC(c4ccccc4)c4ccccc4)CC3)cc2o1 | 7.08 nM |

Species on record: Cavia porcellus
Experiment: Compound was evaluated for inhibition of contraction in guinea pig ileum induced by leukotriene D4 (LTD4).
Format: functional, organism-based
Details: not given
Procedure, shortened: (§2)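 Isolated guinea pig ileum strip in Krebs buffer at 37 °C, continuously bubbled with 95% O2–5% CO2. After washing, the strip was pre-incubated with compound for 30 min before LTD4 challenge. Contraction was induced by LTD4 at 10 nM. The value reported is the antagonist concentration giving 50% of maximal inhibition. Means ± SD of ≥3 independent experiments.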

| Compound | IC50 |
| --- | --- |
| CCCc1c(OCC(O)COc2ccc3c(=O)cc(C(=O)O)oc3c2CCC)ccc(C(C)=O)c1O (stereo unspecified) [FPL-55712] | 120 nM |
| O=C(O)c1cc(=O)c2cc(OCCCN3CCC(=C(c4ccccc4)c4ccccc4)CC3)ccc2o1 | 650 nM |
| O=C(O)c1cc(=O)c2ccc(OCCCCCCN3CCC(OC(c4ccccc4)c4ccccc4)CC3)cc2o1 | 48200 nM |
| O=C(O)c1cc(=O)c2ccc(OCCCCCN3CCC(OC(c4ccccc4)c4ccccc4)CC3)cc2o1 | 18300 nM |
| O=C(O)c1cc(=O)c2ccc(OCCCN3CCC(OC(c4ccccc4)c4ccccc4)CC3)cc2o1 | 1450 nM |
| O=c1cc(C2N=NN=N2)oc2cc(OCCCN3CCC(C(O)(c4ccccc4)c4ccccc4)CC3)ccc12 | 56700 nM |
| O=C(O)c1cc(=O)c2cc(OCCCN3CCC(C(O)(c4ccccc4)c4ccccc4)CC3)ccc2o1 | > 100000 nM |
| O=c1cc(C2N=NN=N2)oc2cc(OCCCN3CCC(=C(c4ccccc4)c4ccccc4)CC3)ccc12 | 190 nM |
| O=C(O)c1cc(=O)c2ccc(OCCCN3CCC(C(O)(c4ccccc4)c4ccccc4)CC3)cc2o1 | 22800 nM |
| O=C(O)c1cc(=O)c2ccc(OCCCN3CCC(=C(c4ccccc4)c4ccccc4)CC3)cc2o1 | 20400 nM |
| O=C(O)c1cc(=O)c2ccc(OCCCCN3CCC(OC(c4ccccc4)c4ccccc4)CC3)cc2o1 | 9890 nM |

Species on record: Cavia porcellus
Experiment: Compound was evaluated for inhibition of contraction in guinea pig ileum induced by leukotriene D4 (LTD4); Not active
Format: functional, organism-based
Details: not given
Procedure, shortened: as §2

| Compound | IC50 |
| --- | --- |
| CC(C)(C)c1ccc(C(O)CCCN2CCC(C(O)(c3ccccc3)c3ccccc3)CC2)cc1 (stereo unspecified) [TERFENADINE] | Not Active |

Target: T2, Histamine H1 receptor (Cavia porcellus, UniProt P31389)
Experiment: Dissociation constant was determined against H1 receptor of guinea pig lung membranes using radioligand binding assays.
Format: tissue-based
Details: not given
Procedure, shortened: (§3)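 Guinea pig lung membranes were incubated with 0.5 nM [3H]mepyramine and compound at 37 °C in 50 mM Na-K phosphate, pH 7.5. Nonspecific binding was defined with (-)-dimethindene. The reaction was stopped with ice-cold buffer, then filtered on GF/C and counted by scintillation. KB by Cheng–Prusoff; means of two independent assays in triplicate.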

T2 sequence (P31389 whole entry): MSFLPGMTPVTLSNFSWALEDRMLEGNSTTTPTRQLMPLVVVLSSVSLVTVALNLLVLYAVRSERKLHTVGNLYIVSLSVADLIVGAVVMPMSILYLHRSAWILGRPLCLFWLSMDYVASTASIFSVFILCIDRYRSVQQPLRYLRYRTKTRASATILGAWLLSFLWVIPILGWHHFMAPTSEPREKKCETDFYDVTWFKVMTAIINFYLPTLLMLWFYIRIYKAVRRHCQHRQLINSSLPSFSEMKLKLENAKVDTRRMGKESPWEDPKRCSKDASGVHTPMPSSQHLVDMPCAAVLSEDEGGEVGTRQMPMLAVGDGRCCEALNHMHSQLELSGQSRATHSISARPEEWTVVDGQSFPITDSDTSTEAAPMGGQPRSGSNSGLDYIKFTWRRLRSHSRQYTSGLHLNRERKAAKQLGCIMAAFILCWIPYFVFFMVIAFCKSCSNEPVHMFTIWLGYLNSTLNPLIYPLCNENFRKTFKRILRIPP

| Compound | Kd |
| --- | --- |
| O=C(O)c1cc(=O)c2cc(OCCCN3CCC(=C(c4ccccc4)c4ccccc4)CC3)ccc2o1 | 5.98 nM |

Target: T2, Histamine H1 receptor
Experiment: dissociation constant was determined against H1 receptor of guinea pig lung membranes using radioligand binding assays.
Format: tissue-based
Details: not given
Procedure, shortened: as §3, with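 “scintillation. Radioligand KD was 3.30 nM.” for “scintillation.”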

| Compound | Kd |
| --- | --- |
| O=c1cc(C2N=NN=N2)oc2cc(OCCCN3CCC(=C(c4ccccc4)c4ccccc4)CC3)ccc12 | 5.89 nM |

Species on record: Cavia porcellus
Experiment: Compound was evaluated for antihistaminic activity against isolated guinea pig ileum; Not active
Format: functional
Details: not given
Procedure, shortened: as §1

| Compound | Kb |
| --- | --- |
| CCCc1c(OCC(O)COc2ccc3c(=O)cc(C(=O)O)oc3c2CCC)ccc(C(C)=O)c1O (stereo unspecified) [FPL-55712] | inactive |

Species on record: Cavia porcellus
Experiment: Compound was evaluated for inhibition of [3H]LTD4 binding in guinea pig lung membrane fragments.
Details: not given

| Compound | IC50 |
| --- | --- |
| Cc1ccc(C(OC2CCN(CCCOc3ccc4c(=O)cc(C(=O)O)oc4c3)CC2)c2ccccc2)cc1 (stereo in doubt; 1j) | 212000 nM |
| Cc1ccc(C(OC2CCN(CCCOc3ccc4c(=O)cc(C(=O)O)oc4c3)CC2)c2ccccc2)cc1 (stereo in doubt; 1i) | 16600 nM |
